# Screening data (PubChem BioAssay)
# The entries come from a sample that favours hits as a whole.
# Insulin prom act = TRM-6 insulin promoter activation | TRM-6 cells, insulin promoter eGFP reporter, imaging; plate-scaled: unstimulated 0, stimulated control 100 | activation, % at 2 µM | hit rate 0.81% among 130,000 | AID 1296;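 active = activation at 2 µM above a set limit, confirmed on inspection of the cell images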;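 note: share of cells whose green reporter signal exceeds an intensity cutoff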
#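 material = TRM-6 human fetal islet cells, insulin promoter–eGFP reporter | input = 1,000 TRM-6 cells seeded per well | benchmarks = stimulated versus unstimulated wells as plate controls | measured by = automated fluorescence imaging of paraformaldehyde-fixed, Hoechst-counterstained cells, green channel | schedule = compound exposure 48 h, 37 °C | reagent = tamoxifen at 0.75 µM added at seeding for reporter induction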
# Active calls of the source: *.
SMILES,Insulin prom act
CC(C)N(C(=O)CSc1nnc(Cc2csc(Nc3ccccc3)n2)o1)C(C)C,0.0
O=C(CNC(=S)N(Cc1ccccc1)Cc1cccs1)NCc1ccc(F)cc1,0.0
Cc1csc(NC(=O)C2CCCN(S(=O)(=O)c3ccc(Br)s3)C2)n1 (configuration not stated),-7.1
Cc1ccc(NC(=O)CSCC(=O)Nc2ccc(N3CCOCC3)c(Cl)c2)cc1,0.0
COc1ccccc1NC(=O)c1cc(Cl)ccc1NC(=O)c1ccco1,-86.4
CC(=O)N1CCN2C(=O)C1CCCC(=O)c1cc(C)ccc12 (configuration not stated),0.0
O=S(=O)(NCc1ccc2c(c1)OCO2)c1cccc2cccnc12,0.0
CCOC(=O)c1c(-c2ccc(Cl)cc2)c(C#N)c(=O)n(N)c1N,9.4
Cc1cc(C)n(CCc2nc(-c3ccc(-c4ccccc4)cc3)cs2)n1,6.7
O=C(CSc1nnc(-c2ccncc2)o1)Oc1ccccc1,690.0*
Cc1cc(C)c(NC(=O)Nc2ccccc2)c(Cl)c1,0.0
Cc1cc(C)n(-c2cc(C)c(C)cc2Br)n1,131.8*
O=C(CCN1C(=O)c2ccccc2C1=O)Nc1sc2c(c1C(=O)NCC1CCCO1)CCC2 (configuration not stated),-3.7
CCn1c(SCC(=O)Nc2cccc(NC(=O)c3cccs3)c2)nnc1-c1ccncc1,0.0
COc1ccc(C(=O)NC(Nc2ccccc2)C(Cl)(Cl)Cl)cc1 (configuration not stated),-74.2
Cc1ccc2nc(/C(C#N)=C\c3ccc(Oc4ccc([N+](=O)[O-])cn4)cc3)[nH]c2c1,-3.9
Cc1ccc(C(=O)OCn2ncc(Cl)c(Cl)c2=O)cc1,193.5*
COc1ccc(/C=C/C(=O)NCCOc2ccc(C)cc2)cc1,-7.1
Cc1c(-c2nnc(SCC(=O)O)n2-c2ccccc2Br)nnn1-c1ccccc1,0.0
COc1ccc(N2C(=O)CC(Nc3cccc(C(C)=O)c3)C2=O)cc1OC (configuration not stated),1.4
COC(=O)C/C(O)=C(/N=Nc1cccc(C(F)(F)F)c1)C(=O)OC,-8.6
OCCN(Cc1ccccc1)Cc1cccc(F)c1,81.3*
COc1cccc(NC(=S)N(CCCN2CCOCC2)C(C)c2cc3cccc(OC)c3o2)c1 (configuration not stated),258.8*
O=C(Nc1ccccc1)C(O)C(O)C(=O)Nc1ccccc1 (configuration not stated),-4.8
Cc1cc(C2(c3ccc(O)c(C)c3)C(=O)Nc3ccccc32)ccc1O,126.7*
SMILES,Insulin prom act
COc1cccc(NC(=O)N(CCCN2CCOCC2)C(C)c2cc3ccccc3o2)c1 (configuration not stated),-9.7
Cc1cccc2nc(-c3ccccc3)nc(N3CCC(O)(c4ccc(Cl)cc4)CC3)c12,454.5*
Nc1nc(SCC(=O)Nc2ccc(Br)cc2F)n[nH]1,-75.0
O=C(c1cccn2c(=O)c3ccccc3nc12)N1CCN(Cc2ccc3c(c2)OCO3)CC1,7.1
O=C(c1cc(F)ccc1F)C1CCCN(C(=O)CCN2CCCCO2)C1 (configuration not stated),-8.3
C[C@@H](C(=O)NCC1CC1)[C@@H]1C[C@@]1(C)[C@@H](NC(=O)OCc1ccccc1)c1ccccc1,0.0
CC(=O)C1=C(c2ccccc2)NC(=O)NC1c1ccccc1OCC(=O)NCc1ccccc1 (configuration not stated),-3.3
CC1CCN(C(=O)C2CCN(S(=O)(=O)c3cnc[nH]3)CC2)CC1,506.3*
Cc1cc(N)nc2nc(C(F)(F)F)nn12,800.0*
Cc1cccc(N(C(=O)Cn2nnc3ccccc32)C(C(=O)NCc2ccco2)c2ccncc2)c1C (configuration not stated),8.7
CCOc1ccc(CCNC(=O)COC(=O)c2ccco2)cc1OCC,0.0
C=C(C)c1cccc(C(C)(C)NC(=O)Nc2ncccn2)c1,-2.9
Cc1ccc(N2C(=O)c3ccc(N)cc3C2=O)cc1C,0.0
Cc1c(OCc2nn[nH]n2)ccc2c3c(c(=O)oc12)CCCC3,108.3
Cc1cccc(NC(=S)NNC(=O)CC(C)O)c1C (configuration not stated),0.0
c1cncc(CNc2nc(N3CCOCC3)nc(N3CCOCC3)n2)c1,2.9
Cc1cc(C)n(-c2cc(N3CCN(S(=O)(=O)c4ccc(Cl)cc4)CC3)ccc2[N+](=O)[O-])n1,3.3
Cc1cccc(C)c1OCC(O)CNS(=O)(=O)c1ccccc1C(=O)N1CCCCC1 (configuration not stated),114.3
COC(=O)c1cn(C(=O)c2cccc(C)c2)c2ccccc12,483.3*
C=CCOc1c(CNc2cccc(C(=O)O)c2)cccc1OCC,3.3
CS(=O)(=O)Nc1ccc(C(=O)Nc2cccc([N+](=O)[O-])c2)cc1,5.6
N#Cc1c(N)nc2c(c1-c1ccncc1)CCCC2,0.0
Cc1cccc(Nc2nc(NCc3ccco3)nc(N3CCOCC3)n2)c1,9.1
COc1ccc(NS(=O)(=O)c2ccc(SC)cc2)cc1,0.0
Cc1nnc(NC(=O)CSc2ncn(-c3ccccc3)n2)s1,0.0
SMILES,Insulin prom act
NC(=O)C1CCN(C(=O)/C=C/c2ccco2)CC1,0.0
COc1ccc(-c2nnn(Cc3ccccc3F)n2)cc1,521.4*
CCOC(=O)C1CCCN(C(=O)c2cc(-c3ccccc3)on2)C1 (configuration not stated),31.8
COc1ccc(NC(=O)C(=O)N/N=C/c2cc(C)n(-c3cccc(Cl)c3Cl)c2C)c(OC)c1,0.0
CC(=NC1CC1)C1=C(O)c2ccccc2C1=O,5.6
N#CC1=C(N)SC(N)=C(C#N)C1c1cccc(O)c1,0.0
O=C(CSc1nnc(-c2cc3ccccc3cc2O)n1Cc1ccco1)c1ccc(F)cc1,-6.1
Cc1cccc(NC(=O)c2ccc(C(=O)c3ccccc3)o2)c1,0.0
O=[N+]([O-])c1ccc(OCc2cnc(Cl)s2)cc1,239.5*
CCOC(=O)c1oc2cccc(OC(C)=O)c2c1C,285.7
COc1cc(NC(=S)N2CCC(C(N)=O)CC2)c(OC)cc1Cl,-5.3
O=C(Cc1ccc(F)cc1)NCC1CCCO1 (configuration not stated),6.7
COc1ccc(N2C(=O)CC(SCC(=O)O)C2=O)cc1 (configuration not stated),437.5*
COc1cc2c(cc1NC(=O)CSCC(=O)O)oc1ccccc12,-7.1
O=[N+]([O-])c1ccc(Oc2cccc(F)c2)c2ccncc12,0.0
Cc1cc(=O)oc2cc(OCC(=O)OCC(=O)Nc3c(C)n(C)n(-c4ccccc4)c3=O)ccc12,0.0
C/C=C/C=N/Nc1nc(C)cc(=O)[nH]1,5.6
Fc1ccc(C2c3[nH]c4ccccc4c3CCN2Cc2cccn2-c2ncccn2)cc1 (configuration not stated),-7.1
COc1cc(C)nc(N2CCC(C(=O)NC3CCCCC3)CC2)n1,3.2
COc1ccc(CCNC(=O)C2CCN(S(=O)(=O)c3c(C)noc3C)CC2)cc1OC,-65.5
O=C1C(C2=C(O)c3ccccc3C2=O)=Nc2ccccc21,440.0*
O=C(O)CC(SCc1ccc(C(=O)O)o1)C(=O)O (configuration not stated),75.7*
O=C(CSc1ccc(-c2cccc([N+](=O)[O-])c2)nn1)NCc1ccccc1,265.7*
O=C(NC1CCCCC1)C(c1cc2c(cc1[N+](=O)[O-])OCO2)N1CCCCC1 (configuration not stated),0.0
O=C(CCCN1C(=O)c2cccc3cccc(c23)C1=O)N1CCc2ccccc2C1,-5.7
SMILES,Insulin prom act
CCOC(=O)C(NC(=O)c1ccccc1)(OCc1ccc(F)cc1)C(F)(F)F (configuration not stated),6.5
CCCCCCOc1ccc(-c2ccc(C#N)cn2)cc1,7.7
CC(c1ccccc1)N1CCn2c(nc3cc(NS(C)(=O)=O)ccc32)C1 (configuration not stated),7.0
CCc1ccc(-c2nc(CN3CCCC(C(=O)NCCc4ccc(OC)c(OC)c4)C3)c(C)o2)cc1 (configuration not stated),121.4*
COc1ccccc1N(C(=O)c1ccncc1)c1nc(-c2ccc([N+](=O)[O-])cc2)cs1,5.4
COCCNC(=O)Cn1nc(C(F)(F)F)c(Cl)c1C,7.1
